# ChEMBL document CHEMBL4673214, “Synthesis and antibacterial bioactivities of cationic deacetyl linezolid amphiphiles” (Eur J Med Chem, 2018)
# Assays:
# Staphylococcus aureus [1] = assay: Antibacterial activity against Staphylococcus aureus ATCC 29213 assessed as reduction in bacterial growth incubated for 16 to 20 hrs by CLSI-based broth microdilution method; type: functional; conditions: time 16-20 hrs
# Method in brief: (§1)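 Broth microdilution following CLSI, in cation-adjusted Mueller-Hinton broth. Inoculum from a 4-6 h culture (~10^8 CFU/mL), diluted to ~10^6 CFU/mL. Water stocks were serially diluted in MHB (256 to 0.5 µg/mL) and mixed 1:1 with the inoculum. Plates ran 16-20 h at 37 °C. MIC was read visually. Each concentration was tested in duplicate, and the experiment was repeated at least twice.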
# Escherichia coli = assay: Antibacterial activity against Escherichia coli ATCC 25922 assessed as reduction in bacterial growth incubated 16 to 20 hrs by CLSI-based broth microdilution method; type: functional; conditions: time 16-20 hrs; method in brief: as §1
# Salmonella enterica = assay: Antibacterial activity against Salmonella enterica ATCC 8387 assessed as reduction in bacterial growth incubated for 16 to 20 hrs by CLSI-based broth microdilution method; type: functional; conditions: time 16-20 hrs; method in brief: as §1
# Enterococcus faecalis = assay: Antibacterial activity against Enterococcus faecalis ATCC 29212 assessed as reduction in bacterial growth incubated 16 to 20 hrs by CLSI-based broth microdilution method; type: functional; conditions: time 16-20 hrs; method in brief: as §1
# [2] = Solubility of the compound in water at room temperature; type: physicochemical; conditions: buffer
# Enterobacteriaceae [3] = assay: Antibacterial activity against NDM1 producing carbapenem-resistant Enterobacteriaceae clinical isolate 8 assessed as reduction in bacterial growth incubated for 16 to 20 hrs by CLSI-based broth microdilution method; type: functional; conditions: time 16-20 hrs
# Method in brief: (§2)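 Clinical isolates tested by broth microdilution in cation-adjusted Mueller-Hinton broth. Cultures grown 4-6 h (~10^8 CFU/mL) were diluted to ~10^6 CFU/mL and mixed 1:1 with compound serial dilutions made from 256 down to 0.5 µg/mL (pre-mixing). Plates held at 37 °C for 16-20 h, then read for growth. Each concentration run in duplicate, whole experiment at least twice.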
# Staphylococcus aureus [4] = assay: Antibacterial activity against methicillin-resistant Staphylococcus aureus clinical isolate 9 assessed as reduction in bacterial growth incubated for 16 to 20 hrs by CLSI-based broth microdilution method; type: functional; conditions: time 16-20 hrs; method in brief: as §2
# Staphylococcus aureus [5] = assay: Antibacterial activity against methicillin-resistant Staphylococcus aureus clinical isolate 10 assessed as reduction in bacterial growth incubated for 16 to 20 hrs by CLSI-based broth microdilution method; type: functional; conditions: time 16-20 hrs; method in brief: as §2
# Klebsiella pneumoniae [6] = assay: Antibacterial activity against carbapenem-resistant Klebsiella pneumoniae clinical isolate 4 assessed as reduction in bacterial growth incubated for 16 to 20 hrs by CLSI-based broth microdilution method; type: functional; conditions: time 16-20 hrs; method in brief: as §2
# Klebsiella pneumoniae [7] = assay: Antibacterial activity against carbapenem-resistant Klebsiella pneumoniae clinical isolate 3 assessed as reduction in bacterial growth incubated for 16 to 20 hrs by CLSI-based broth microdilution method; type: functional; conditions: time 16-20 hrs; method in brief: as §2
# Klebsiella pneumoniae [8] = assay: Antibacterial activity against carbapenem-resistant Klebsiella pneumoniae clinical isolate 2 assessed as reduction in bacterial growth incubated for 16 to 20 hrs by CLSI-based broth microdilution method; type: functional; conditions: time 16-20 hrs; method in brief: as §2
# Klebsiella pneumoniae [9] = assay: Antibacterial activity against carbapenem-resistant Klebsiella pneumoniae clinical isolate 1 assessed as reduction in bacterial growth incubated for 16 to 20 hrs by CLSI-based broth microdilution method; type: functional; conditions: time 16-20 hrs; method in brief: as §2
# Enterobacteriaceae [10] = assay: Antibacterial activity against NDM1 producing carbapenem-resistant Enterobacteriaceae clinical isolate 5 assessed as reduction in bacterial growth incubated for 16 to 20 hrs by CLSI-based broth microdilution method; type: functional; conditions: time 16-20 hrs; method in brief: as §2
# Staphylococcus aureus [11] = assay: Antibacterial activity against methicillin-resistant Staphylococcus aureus clinical isolate 4 assessed as reduction in bacterial growth incubated for 16 to 20 hrs by CLSI-based broth microdilution method; type: functional; conditions: time 16-20 hrs; method in brief: as §2
# Staphylococcus aureus [12] = assay: Antibacterial activity against methicillin-resistant Staphylococcus aureus clinical isolate 7 assessed as reduction in bacterial growth incubated for 16 to 20 hrs by CLSI-based broth microdilution method; type: functional; conditions: time 16-20 hrs; method in brief: as §2
# Staphylococcus aureus [13] = assay: Antibacterial activity against methicillin-resistant Staphylococcus aureus clinical isolate 5 assessed as reduction in bacterial growth incubated for 16 to 20 hrs by CLSI-based broth microdilution method; type: functional; conditions: time 16-20 hrs; method in brief: as §2
# Klebsiella pneumoniae [14] = assay: Antibacterial activity against carbapenem-resistant Klebsiella pneumoniae clinical isolate 8 assessed as reduction in bacterial growth incubated for 16 to 20 hrs by CLSI-based broth microdilution method; type: functional; conditions: time 16-20 hrs; method in brief: as §2
# Staphylococcus aureus [15] = assay: Antibacterial activity against methicillin-resistant Staphylococcus aureus clinical isolate 6 assessed as reduction in bacterial growth incubated for 16 to 20 hrs by CLSI-based broth microdilution method; type: functional; conditions: time 16-20 hrs; method in brief: as §2
# Klebsiella pneumoniae [16] = assay: Antibacterial activity against carbapenem-resistant Klebsiella pneumoniae clinical isolate 6 assessed as reduction in bacterial growth incubated for 16 to 20 hrs by CLSI-based broth microdilution method; type: functional; conditions: time 16-20 hrs; method in brief: as §2
# Klebsiella pneumoniae [17] = assay: Antibacterial activity against carbapenem-resistant Klebsiella pneumoniae clinical isolate 7 assessed as reduction in bacterial growth incubated for 16 to 20 hrs by CLSI-based broth microdilution method; type: functional; conditions: time 16-20 hrs; method in brief: as §2
# Staphylococcus aureus [18] = assay: Antibacterial activity against methicillin-resistant Staphylococcus aureus clinical isolate 3 assessed as reduction in bacterial growth incubated for 16 to 20 hrs by CLSI-based broth microdilution method; type: functional; conditions: time 16-20 hrs; method in brief: as §2
# Staphylococcus aureus [19] = assay: Antibacterial activity against methicillin-resistant Staphylococcus aureus clinical isolate 2 assessed as reduction in bacterial growth incubated for 16 to 20 hrs by CLSI-based broth microdilution method; type: functional; conditions: time 16-20 hrs; method in brief: as §2
# Enterobacteriaceae [20] = assay: Antibacterial activity against NDM1 producing carbapenem-resistant Enterobacteriaceae clinical isolate 7 assessed as reduction in bacterial growth incubated for 16 to 20 hrs by CLSI-based broth microdilution method; type: functional; conditions: time 16-20 hrs; method in brief: as §2
# Enterobacteriaceae [21] = assay: Antibacterial activity against NDM1 producing carbapenem-resistant Enterobacteriaceae clinical isolate 10 assessed as reduction in bacterial growth incubated for 16 to 20 hrs by CLSI-based broth microdilution method; type: functional; conditions: time 16-20 hrs; method in brief: as §2
# Staphylococcus aureus [22] = assay: Antibacterial activity against methicillin-resistant Staphylococcus aureus clinical isolate 1 assessed as reduction in bacterial growth incubated for 16 to 20 hrs by CLSI-based broth microdilution method; type: functional; conditions: time 16-20 hrs; method in brief: as §2
# Enterobacteriaceae [23] = assay: Antibacterial activity against NDM1 producing carbapenem-resistant Enterobacteriaceae clinical isolate 1 assessed as reduction in bacterial growth incubated for 16 to 20 hrs by CLSI-based broth microdilution method; type: functional; conditions: time 16-20 hrs; method in brief: as §2
# Enterobacteriaceae [24] = assay: Antibacterial activity against NDM1 producing carbapenem-resistant Enterobacteriaceae clinical isolate 2 assessed as reduction in bacterial growth incubated for 16 to 20 hrs by CLSI-based broth microdilution method; type: functional; conditions: time 16-20 hrs; method in brief: as §2
# Enterobacteriaceae [25] = assay: Antibacterial activity against NDM1 producing carbapenem-resistant Enterobacteriaceae clinical isolate 6 assessed as reduction in bacterial growth incubated for 16 to 20 hrs by CLSI-based broth microdilution method; type: functional; conditions: time 16-20 hrs; method in brief: as §2
# Staphylococcus aureus [26] = assay: Antibacterial activity against methicillin-resistant Staphylococcus aureus clinical isolate 8 assessed as reduction in bacterial growth incubated for 16 to 20 hrs by CLSI-based broth microdilution method; type: functional; conditions: time 16-20 hrs; method in brief: as §2
# Enterobacteriaceae [27] = assay: Antibacterial activity against NDM1 producing carbapenem-resistant Enterobacteriaceae clinical isolate 3 assessed as reduction in bacterial growth incubated for 16 to 20 hrs by CLSI-based broth microdilution method; type: functional; conditions: time 16-20 hrs; method in brief: as §2
# Klebsiella pneumoniae [28] = assay: Antibacterial activity against carbapenem-resistant Klebsiella pneumoniae clinical isolate 9 assessed as reduction in bacterial growth incubated for 16 to 20 hrs by CLSI-based broth microdilution method; type: functional; conditions: time 16-20 hrs; method in brief: as §2
# Enterobacteriaceae [29] = assay: Antibacterial activity against NDM1 producing carbapenem-resistant Enterobacteriaceae clinical isolate 4 assessed as reduction in bacterial growth incubated for 16 to 20 hrs by CLSI-based broth microdilution method; type: functional; conditions: time 16-20 hrs; method in brief: as §2
# Enterobacteriaceae [30] = assay: Antibacterial activity against NDM1 producing carbapenem-resistant Enterobacteriaceae clinical isolate 9 assessed as reduction in bacterial growth incubated for 16 to 20 hrs by CLSI-based broth microdilution method; type: functional; conditions: time 16-20 hrs; method in brief: as §2
# Klebsiella pneumoniae [31] = assay: Antibacterial activity against carbapenem-resistant Klebsiella pneumoniae clinical isolate 5 assessed as reduction in bacterial growth incubated for 16 to 20 hrs by CLSI-based broth microdilution method; type: functional; conditions: time 16-20 hrs; method in brief: as §2
# Klebsiella pneumoniae [32] = assay: Antibacterial activity against carbapenem-resistant Klebsiella pneumoniae clinical isolate 10 assessed as reduction in bacterial growth incubated for 16 to 20 hrs by CLSI-based broth microdilution method; type: functional; conditions: time 16-20 hrs; method in brief: as §2
smiles,measurement,setting,value
CCCCCCCN(C[C@H]1CN(c2ccc(N3CCOCC3)c(F)c2)C(=O)O1)C(=O)[C@@H](N)CCCN=C(N)N.Cl.Cl.Cl,MIC,Staphylococcus aureus [1],64 µg/mL
same,MIC,Escherichia coli,128 µg/mL
same,MIC,Salmonella enterica,> 128 µg/mL
same,MIC,Enterococcus faecalis,128 µg/mL
same,solubility,[2],Soluble
CCCCCCCCCN(C[C@H]1CN(c2ccc(N3CCOCC3)c(F)c2)C(=O)O1)C(=O)[C@@H](N)CCCN=C(N)N.Cl.Cl.Cl,MIC,Staphylococcus aureus [1],16 µg/mL
same,MIC,Escherichia coli,64 µg/mL
same,MIC,Salmonella enterica,64 µg/mL
same,MIC,Enterococcus faecalis,32 µg/mL
same,solubility,[2],Soluble
CCCCCCCCCCCCCCCCCC[N+](C)(C)CC(=O)NC[C@H]1CN(c2ccc(N3CCOCC3)c(F)c2)C(=O)O1.[Cl-],MIC,Staphylococcus aureus [1],4 µg/mL
same,MIC,Escherichia coli,> 128 µg/mL
same,MIC,Salmonella enterica,> 128 µg/mL
same,MIC,Enterococcus faecalis,16 µg/mL
same,solubility,[2],Soluble
CCCC[N+](C)(C)CC(=O)NC[C@H]1CN(c2ccc(N3CCOCC3)c(F)c2)C(=O)O1.[Cl-],MIC,Staphylococcus aureus [1],> 128 µg/mL
same,MIC,Escherichia coli,> 128 µg/mL
same,MIC,Salmonella enterica,> 128 µg/mL
same,MIC,Enterococcus faecalis,> 128 µg/mL
same,solubility,[2],Soluble
NC[C@H]1CN(c2ccc(N3CCOCC3)c(F)c2)C(=O)O1,MIC,Staphylococcus aureus [1],> 128 µg/mL
same,MIC,Escherichia coli,> 128 µg/mL
same,MIC,Salmonella enterica,> 128 µg/mL
same,MIC,Enterococcus faecalis,> 128 µg/mL
CCCCCCCCCCCN(C[C@H]1CN(c2ccc(N3CCOCC3)c(F)c2)C(=O)O1)C(=O)[C@@H](N)CCCN=C(N)N.Cl.Cl.Cl,MIC,Enterobacteriaceae [3],16 µg/mL
same,MIC,Staphylococcus aureus [4],4 µg/mL
same,MIC,Staphylococcus aureus [5],4 µg/mL
same,MIC,Klebsiella pneumoniae [6],8 µg/mL
same,MIC,Klebsiella pneumoniae [7],8 µg/mL
same,MIC,Klebsiella pneumoniae [8],16 µg/mL
same,MIC,Klebsiella pneumoniae [9],16 µg/mL
same,MIC,Enterobacteriaceae [10],16 µg/mL
same,MIC,Staphylococcus aureus [11],4 µg/mL
same,MIC,Staphylococcus aureus [12],4 µg/mL
same,MIC,Staphylococcus aureus [13],8 µg/mL
same,MIC,Klebsiella pneumoniae [14],8 µg/mL
same,MIC,Staphylococcus aureus [1],4 µg/mL
same,MIC,Staphylococcus aureus [15],4 µg/mL
same,MIC,Klebsiella pneumoniae [16],16 µg/mL
same,MIC,Escherichia coli,8 µg/mL
same,MIC,Klebsiella pneumoniae [17],32 µg/mL
same,MIC,Staphylococcus aureus [18],4 µg/mL
same,MIC,Staphylococcus aureus [19],8 µg/mL
same,MIC,Enterobacteriaceae [20],16 µg/mL
same,MIC,Enterobacteriaceae [21],8 µg/mL
same,MIC,Salmonella enterica,8 µg/mL
same,MIC,Staphylococcus aureus [22],2 µg/mL
same,MIC,Enterobacteriaceae [23],> 64 µg/mL
same,MIC,Enterobacteriaceae [24],> 64 µg/mL
same,MIC,Enterobacteriaceae [25],16 µg/mL
same,MIC,Staphylococcus aureus [26],4 µg/mL
same,MIC,Enterococcus faecalis,8 µg/mL
same,MIC,Enterobacteriaceae [27],16 µg/mL
same,MIC,Klebsiella pneumoniae [28],8 µg/mL
same,MIC,Enterobacteriaceae [29],64 µg/mL
same,solubility,[2],Soluble
same,MIC,Enterobacteriaceae [30],16 µg/mL
same,MIC,Klebsiella pneumoniae [31],16 µg/mL
same,MIC,Klebsiella pneumoniae [32],16 µg/mL
CCCCCCCC[N+](C)(C)CC(=O)NC[C@H]1CN(c2ccc(N3CCOCC3)c(F)c2)C(=O)O1.[Cl-],MIC,Staphylococcus aureus [1],128 µg/mL
same,MIC,Escherichia coli,128 µg/mL
same,MIC,Salmonella enterica,128 µg/mL
same,MIC,Enterococcus faecalis,64 µg/mL
same,solubility,[2],Soluble
